Measured values as given in ChEMBL document CHEMBL1127826, “Inhibitors of acyl-CoA:cholesterol acyltransferase (ACAT). 7. Development of a series of substituted N-phenyl-N'-[(1-phenylcyclopentyl)methyl]ureas with enhanced hypocholesterolemic activity” (J Med Chem, 1994).

Tests used:
Rattus norvegicus [1] = assay: Compound was evaluated in experiment 2 for Total cholesterol at 3 (mg/kg) dose; assay type: functional
Method in brief: (§1)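 Chronic model in male Sprague-Dawley rats (200-225 g). Rats were fed chow with peanut oil 5.5%, cholesterol 1.5% and cholic acid ad libitum for 2 weeks. Test article was given by gavage once daily (morning) in the second week, as a CMC/Tween aqueous suspension. Blood was taken by cardiac puncture under ether 24 h after the last dose. Plasma total, HDL and nonHDL cholesterol were measured with an Abbott VP analyzer using dextran sulfate precipitation, reported as mg/dL and % change from control. Controls were cholesterol-fed rats and rats switched to chow in week 2.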

Rattus norvegicus [2] = assay: Compound was evaluated in experiment 2 for High density lipoproteins at 1 (mg/kg) dose; assay type: functional; method in brief: as §1
Rattus norvegicus [3] = assay: Compound was evaluated in experiment 2 for non High density lipoproteins at 1 (mg/kg) dose; assay type: functional
Method in brief: (§2)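 Male Sprague-Dawley rats (200-225 g) were fed chow with peanut oil (5.5%), cholesterol (1.5%) and cholic acid (0.5%) ad libitum for 2 weeks. During week 2 they were gavaged daily each morning with compound in aqueous CMC/Tween suspension. Controls were fed the cholesterol diet for 2 weeks, or switched to chow for week 2. Rats were bled by cardiac puncture under ether 24 h post-dose. Plasma HDL-C was measured after dextran sulfate precipitation, along with nonHDL-C. Values are given in mg/dL and as % change from control.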

Rattus norvegicus [4] = assay: Compound was evaluated in experiment 2 for Total cholesterol at 1 (mg/kg) dose; assay type: functional; method in brief: as §1
Rattus norvegicus [5] = assay: Compound was evaluated in experiment 2 for High density lipoproteins at 3 (mg/kg) dose; assay type: functional; method in brief: as §1
Rattus norvegicus [6] = assay: Compound was evaluated in experiment 2 for High density lipoproteins at 10 (mg/kg) dose; assay type: functional; method in brief: as §1
Rattus norvegicus [7] = assay: Compound was evaluated in experiment 2 for change in non High density lipoprotein at the doses at 3 (mg/kg) dose; assay type: functional; method in brief: as §1
Rattus norvegicus [8] = assay: Compound was evaluated in experiment 2 for High density lipoproteins at 30 (mg/kg) dose; assay type: functional; method in brief: as §1
Rattus norvegicus [9] = assay: Compound was evaluated in experiment 2 for change in non High density lipoprotein at the doses at 30 (mg/kg) dose; assay type: functional; method in brief: as §2
Rattus norvegicus [10] = assay: Compound was evaluated in experiment 2 for non High density lipoproteins at 3 (mg/kg) dose; assay type: functional; method in brief: as §2
Rattus norvegicus [11] = assay: Compound was evaluated in experiment 2 for Total cholesterol at 10 (mg/kg) dose; assay type: functional; method in brief: as §1
Rattus norvegicus [12] = assay: Compound was evaluated in experiment 2 for Change in High density lipoproteins at 1 (mg/kg) dose; assay type: functional; method in brief: as §1
Rattus norvegicus [13] = assay: Compound was evaluated in experiment 2 for Change in High density lipoproteins at 10 (mg/kg) dose; assay type: functional; method in brief: as §1
Rattus norvegicus [14] = assay: Compound was evaluated in experiment 2 for Change in total cholesterol at 10 (mg/kg) dose; assay type: functional; method in brief: as §1
Rattus norvegicus [15] = assay: Compound was evaluated in experiment 2 for non High density lipoproteins at 10 (mg/kg) dose; assay type: functional; method in brief: as §2
Rattus norvegicus [16] = assay: Compound was evaluated in experiment 2 for change in non High density lipoprotein at the doses at 10 (mg/kg) dose; assay type: functional; method in brief: as §1
Rattus norvegicus [17] = assay: Compound was evaluated in experiment 2 for Change in High density lipoproteins at 30 (mg/kg) dose; assay type: functional; method in brief: as §1
Rattus norvegicus [18] = assay: Compound was evaluated in experiment 2 for Change in total cholesterol at 30 (mg/kg) dose; assay type: functional; method in brief: as §1
Rattus norvegicus [19] = assay: Compound was evaluated in experiment 2 for non High density lipoproteins at 30 (mg/kg) dose; assay type: functional; method in brief: as §2
Rattus norvegicus [20] = organism: Rattus norvegicus; assay: Percent change in total cholesterol in peanut oil (5.5%)-, cholic acid (0.3%)-, Cholesterol (1.5%)-fed rats after a single dose.; assay type: functional
Method in brief: (§3)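 Male Sprague-Dawley rats (200-225 g), n=5-7/group, given a single oral dose at 4 p.m. as a suspension in 1.5% CMC/0.2% Tween-20 in water (50 mg/kg); controls received vehicle alone. The rats then had free access to chow with peanut oil, cholesterol and cholic acid. At 8 a.m. next day they were bled by cardiac puncture under ether, and serum total cholesterol was measured as % change versus controls (unpaired two-tailed t-test).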

Rattus norvegicus [21] = assay: Compound was evaluated for the percentage change in total cholesterol in peanut oil (5.5%)-cholic acid (0.3%)-cholesterol (1.5%)-fed rat at 30 mg/kg; assay type: functional
Rattus norvegicus [22] = assay: Compound was evaluated in experiment 2 for Total cholesterol at 30 (mg/kg) dose; assay type: functional; method in brief: as §1
Rattus norvegicus [23] = assay: Compound was evaluated in experiment 2 for Change in High density lipoproteins at 3 (mg/kg) dose; assay type: functional; method in brief: as §1
[24] = Compound was evaluated for the distribution coefficient at pH 7.4; assay type: physicochemical; conditions: octanol/water
[25] = biological target: T1, Acyl-CoA:cholesterol acyltransferase (Oryctolagus cuniculus, UniProt Q95214); assay: Tested for in vitro inhibition against Acyl coenzyme A:cholesterol acyltransferase of intestinal microsomes in cholesterol-fed rabbits; design: species or system Microsome
T1 sequence (Q95214 whole entry): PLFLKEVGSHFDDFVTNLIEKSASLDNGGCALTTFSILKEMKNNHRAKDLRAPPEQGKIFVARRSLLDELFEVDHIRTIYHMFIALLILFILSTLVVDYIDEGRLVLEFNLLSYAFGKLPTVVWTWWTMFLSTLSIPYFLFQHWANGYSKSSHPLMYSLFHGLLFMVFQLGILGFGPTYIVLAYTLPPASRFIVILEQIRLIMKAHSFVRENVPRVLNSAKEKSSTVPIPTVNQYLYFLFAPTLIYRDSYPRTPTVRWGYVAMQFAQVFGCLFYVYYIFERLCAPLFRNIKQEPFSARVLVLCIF
Method in brief: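 Microsomes were prepared from intestine of cholesterol-fed rabbits. ACAT activity was measured using [1-14C]oleoyl-CoA as substrate. Each determination was run in triplicate.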

Rattus norvegicus [26] = assay: Compound was evaluated in experiment 2 for Change in total cholesterol at 3 (mg/kg) dose; assay type: functional; method in brief: as §1
[27] = Solubility at pH 7.4; assay type: physicochemical; conditions: buffer
Rattus norvegicus [28] = assay: Compound was evaluated for % reduction in plasma cholesterol in cholesterol fed rats at a dose of 25 mg/kg; assay type: functional
Method in brief: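 Male Sprague-Dawley rats on a cholesterol-enriched diet. Dosing was either by gavage as a suspension in 1.5% carboxymethylcellulose/0.2% Tween-20 in water or in oleic acid, or given as a diet admixture. Result is % reduction in plasma cholesterol versus untreated controls given the same mode and vehicle. Significance threshold p < 0.05.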

[29] = Solubility at pH 4.0; assay type: physicochemical; conditions: buffer
[30] = Solubility at 0.1 N HCl; assay type: physicochemical; conditions: read-out: S
Rattus norvegicus [31] = organism: Rattus norvegicus; assay: Percent change in total cholesterol in peanut oil (5.5%) - cholic acid (0.3%) - Cholesterol (1.5%) fed rates after a single dose; assay type: functional; method in brief: as §3

Question: For CC(C)c1cccc(C(C)C)c1NC(=O)NCC1(c2cccc(CN(C)C)c2)CCCC1, which TC (Rattus norvegicus [1]) is on record?
Answer: 229

Question: And the HDL-C (Rattus norvegicus [2])?
Answer: 14

Question: What about the Non-HDL-C (Rattus norvegicus [3]) of the same compound?
Answer: 278

Question: What about the TC (Rattus norvegicus [4]) of the same compound?
Answer: 292

Question: What about the HDL-C (Rattus norvegicus [5]) of the same compound?
Answer: 17

Question: What about the HDL-C (Rattus norvegicus [6]) of the same compound?
Answer: 23

Question: And the “Change non HDL-C” value (Rattus norvegicus [7])?
Answer: -25%

Question: And the HDL-C (Rattus norvegicus [8])?
Answer: 33

Question: And the “Change non HDL-C” value (Rattus norvegicus [9])?
Answer: -76%

Question: And the Non-HDL-C (Rattus norvegicus [10])?
Answer: 212

Question: What about the TC (Rattus norvegicus [11]) of the same compound?
Answer: 200

Question: And the “Change HDL -C” value (Rattus norvegicus [12])?
Answer: 8%

Question: And the “Change HDL -C” value (Rattus norvegicus [13])?
Answer: 77%

Question: What about the “Change TC” value (Rattus norvegicus [14]) of the same compound?
Answer: -33%

Question: What about the Non-HDL-C (Rattus norvegicus [15]) of the same compound?
Answer: 177

Question: What about the “Change non HDL-C” value (Rattus norvegicus [16]) of the same compound?
Answer: -38%

Question: What about the “Change HDL -C” value (Rattus norvegicus [17]) of the same compound?
Answer: 154%

Question: What about the “Change TC” value (Rattus norvegicus [18]) of the same compound?
Answer: -66%

Question: What about the Non-HDL-C (Rattus norvegicus [19]) of the same compound?
Answer: 68

Question: What about the “Delta TC” value (Rattus norvegicus [20]) of the same compound?
Answer: -22%

Question: And the “Delta TC” value (Rattus norvegicus [21])?
Answer: -55%

Question: What about the TC (Rattus norvegicus [22]) of the same compound?
Answer: 101

Question: And the “Change HDL -C” value (Rattus norvegicus [23])?
Answer: 31%

Question: And the logD [24]?
Answer: 4.8

Question: And the IC50 [25]?
Answer: 63 nM

Question: And the “Change TC” value (Rattus norvegicus [26])?
Answer: -23%

Question: Which solubility [27] does the source give for CC(C)c1cccc(C(C)C)c1NC(=O)NCC1(c2ccccc2)CCCC1 here?
Answer: < 1 µg/mL

Question: What about the Reduction (Rattus norvegicus [28]) of the same compound?
Answer: 59%

Question: And the solubility [29]?
Answer: < 1 µg/mL

Question: What about the solubility [30] of the same compound?
Answer: < 1 µg/mL

Question: What about the “Delta TC” value (Rattus norvegicus [31]) of the same compound?
Answer: -38%

Question: What about the logD [24] of the same compound?
Answer: 5.16
